The values below come from ChEMBL document CHEMBL1124387, “Cardiotonic agents. 9. Synthesis and biological evaluation of a series of (E)-4,5-dihydro-6-[2-[4-(1H-imidazol-1-yl)phenyl]ethenyl]-3 (2H)-pyridazinones: a novel class of compounds with positive inotropic, antithrombotic, and vasodilatory activities for the treatment of congestive heart failure” (J Med Chem, 1989).

Several values for one entry are separate records, joined by “and”; a condition that tells them apart may be missing. Equal entries are not always repeated.

The first data set relates to Canis familiaris. In words: (§1) Percentage increase in left ventricular contractility in anesthetized dog. It counts as functional, Canis lupus familiaris, Heart left ventricle.
Details: not given
With `CC(Cl)C(=O)Nc1ccc(C2=NNC(=O)CC2C)cc1` (centres undefined) [AMIPIZONE], the Increase is 10% and 23%.

The next data set relates to Canis familiaris. The experiment in a line: Hemodynamic activity in anesthetized dog as percent change from baseline (2271 mmHg/s) in left ventricular myocardial activity at 1 mg/kg administered intravenously. It counts as functional, Canis lupus familiaris, Heart left ventricle. The conditions noted are these: route intravenous.
`CSc1ccc(C(=O)c2[nH]c(=O)[nH]c2C)cc1` [ENOXIMONE] showed a Change of 83%.

With `O=C1CCC(c2ccc(-n3ccnc3)cc2)=NN1` [IMAZODAN], the Change was 147%.

`Nc1cc(-c2ccncc2)c[nH]c1=O` [INAMRINONE] had a Change of 85%.

For `Cc1[nH]c(=O)c(C#N)cc1-c1ccncc1` [MILRINONE], the Change stood at 149%.

The test system of a further data set is Canis familiaris. The experiment in a line: Decrease in thrombus weight in anesthetized dog coronary artery. It counts as functional, Canis lupus familiaris.
Details: not given
In a few lines:
(§2)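 Pentobarbital-anesthetized (32 mg/kg iv), ventilated dogs, allowed 30 min to stabilize. Continuous infusion of compound (1.0, 3.0 or 10.0 μg/kg/min) or saline began 15 min before 50 μA current was applied to an intraluminal electrode in the circumflex coronary artery. After 60 min of stimulation the animals were euthanized and the thrombus dissected and weighed. One treatment per animal.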
By Inhibition is commonly meant how much of the control response was suppressed. Read a high Inhibition as a strong effect. Turning to `CC(Cl)C(=O)Nc1ccc(C2=NNC(=O)CC2C)cc1` (centres undefined) [AMIPIZONE], the Inhibition is 54% and 73% and 77%.

The next data set concerns Canis familiaris. The description is as §1. It is filed as functional, Canis lupus familiaris, Heart left ventricle.
Details: not given
For `CC(Cl)C(=O)Nc1ccc(C2=NNC(=O)CC2C)cc1` (centres undefined) [AMIPIZONE], the Increase is reported as 3%.

The species named for another data set is Homo sapiens. In words: In vitro inhibition of collagen stimulated platelet aggregation in human thrombocyte enriched plasma. It is filed as functional.
Details: not given
The procedure, abridged:
(§3)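 Human platelet-rich plasma from aspirin/NSAID-free donors, adjusted to 250 000 platelets/μL with platelet-poor plasma. Drug in DMSO/saline (1% DMSO final) was added before ADP or collagen, with doses set by titration. Read-out was aggregation extent (ADP, curve height) or rate (collagen, major slope) as % of saline control.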
Broadly, the IC50 is the concentration that inhibits the measured activity by half. A higher IC50 goes with lower potency. Molecule `CC(Cl)C(=O)Nc1ccc(C2=NNC(=O)CC2C)cc1` (centres undefined) [AMIPIZONE] registered an IC50 of 150 nM.

As to `CSc1ccc(C(=O)c2[nH]c(=O)[nH]c2C)cc1` [ENOXIMONE], the IC50 was determined as 15000 nM.

Take `O=C1CCC(c2ccc(-n3ccnc3)cc2)=NN1` [IMAZODAN]: the IC50 was 3000 nM.

The molecule `Nc1cc(-c2ccncc2)c[nH]c1=O` [INAMRINONE] came in with an IC50 of 15000 nM.

`Cc1[nH]c(=O)c(C#N)cc1-c1ccncc1` [MILRINONE] had an IC50 of 100 nM.

The subject of a further data set is Canis familiaris. The experiment in a line: Hemodynamic activity in anesthetized dog as percent change in left ventricular myocardial activity from baseline (2271 mmHg/s) at 0.01 mg/kg administered intravenously. It is filed as functional, Canis lupus familiaris, Heart left ventricle. The conditions noted are these: route intravenous. In a few lines: (§4)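 Acutely instrumented anesthetized dogs (n = 6), 30-min control period. Compound in 0.9% saline, or dilute HCl diluted with saline, at 0.1 mL/kg iv over 1 min. At least four ascending half-log doses, 10 min apart, one compound per animal. Recorded: LV dP/dtmax, heart rate, aortic pressure and forelimb resistance. Values are maximum response from control average ± SEM.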
In turn, `CSc1ccc(C(=O)c2[nH]c(=O)[nH]c2C)cc1` [ENOXIMONE] yielded a Change of 5%.

In the case of `O=C1CCC(c2ccc(-n3ccnc3)cc2)=NN1` [IMAZODAN], the Change worked out at 10%.

Molecule `Cc1[nH]c(=O)c(C#N)cc1-c1ccncc1` [MILRINONE] showed a Change of 31%.

Test system in the next data set: not listed separately
In words: Partition coefficient (logP). It is filed as physicochemical. The conditions noted are these: octanol/water.
For orientation: logP means the decadic logarithm of the partition coefficient of the neutral form, usually between octanol and water. High values mean higher lipophilicity, low ones lower lipophilicity. Turning to `CC(Cl)C(=O)Nc1ccc(C2=NNC(=O)CC2C)cc1` (centres undefined) [AMIPIZONE], the log partition coefficient (logP) was found to be 1.4.

Turning to `O=C1CCC(c2ccc(-n3ccnc3)cc2)=NN1` [IMAZODAN], the logP came to 0.96.

The species entered for another data set is Homo sapiens. The experiment in a line: In vitro inhibition of ADP stimulated platelet aggregation in human whole blood. It counts as functional.
Details: not given
In a few lines: (§5)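 Human whole blood from aspirin/NSAID-free fasted donors, read by impedance aggregometry 5 min after adding ADP or collagen. Aggregation expressed as % of control (2-6 replicates), plotted against log drug concentration; IC50 obtained by extrapolation.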
The molecule `CC(Cl)C(=O)Nc1ccc(C2=NNC(=O)CC2C)cc1` (centres undefined) [AMIPIZONE] returned an IC50 of 0.01 µM.

Turning to `O=C1CCC(c2ccc(-n3ccnc3)cc2)=NN1` [IMAZODAN], the IC50 was determined as 8 µM.

`Nc1cc(-c2ccncc2)c[nH]c1=O` [INAMRINONE] had an IC50 of 50 µM.

Regarding `Cc1[nH]c(=O)c(C#N)cc1-c1ccncc1` [MILRINONE], the IC50 stood at 9 µM.

The species entered for a further data set is Canis familiaris. In words: Weight of thrombus.
Details: not given
It is filed as functional, Canis lupus familiaris. The procedure, abridged: as §2
As to `CC(Cl)C(=O)Nc1ccc(C2=NNC(=O)CC2C)cc1` (centres undefined) [AMIPIZONE], the Thrombus weight was 8.3 mg and 4.8 mg and 4.1 mg.

The subject of a further data set is Canis familiaris. In words: Hemodynamic activity in anesthetized dog as percent change from baseline (2271 mmHg/s) in left ventricular myocardial activity at 0.3 mg/kg administered intravenously. It is filed as functional, Canis lupus familiaris, Heart left ventricle. The conditions noted are these: route intravenous.
`CSc1ccc(C(=O)c2[nH]c(=O)[nH]c2C)cc1` [ENOXIMONE] displayed a Change of 47%.

As for `O=C1CCC(c2ccc(-n3ccnc3)cc2)=NN1` [IMAZODAN], the Change turned out to be 127%.

The molecule `Nc1cc(-c2ccncc2)c[nH]c1=O` [INAMRINONE] showed a Change of 32%.

Consider `Cc1[nH]c(=O)c(C#N)cc1-c1ccncc1` [MILRINONE], for which the Change came to 143%.

For a further data set, the species on record is Homo sapiens. The experiment in a line: In vitro inhibition of collagen stimulated platelet aggregation in human whole blood. It counts as functional.
Details: not given
In a few lines: as §5
Regarding `CC(Cl)C(=O)Nc1ccc(C2=NNC(=O)CC2C)cc1` (centres undefined) [AMIPIZONE], 0.4 µM corresponded to half-maximal inhibition (IC50).

`O=C1CCC(c2ccc(-n3ccnc3)cc2)=NN1` [IMAZODAN] returned an IC50 of 17 µM.

`Nc1cc(-c2ccncc2)c[nH]c1=O` [INAMRINONE] had an IC50 of 500 µM.

As for `Cc1[nH]c(=O)c(C#N)cc1-c1ccncc1` [MILRINONE], inhibition was half-maximal at 0.35 µM (IC50).

The species named for a further data set is Canis familiaris. The experiment in a line: Ratio of positive inotropic activity to peripheral Vasodilator activity in dogs.
Details: not given
It counts as functional, Canis lupus familiaris. In a few lines: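 Inotropic ED20 is the iv bolus dose giving a 20% rise in dP/dtmax in anesthetized dogs. Vasodilator ED20 is the bolus dose into the brachial cannula of a constant-flow perfused forelimb (pentobarbital 30 mg/kg iv then 3.0 mg/kg/h, heparinized) giving a 20% fall in perfusion pressure. Each ED20 was taken from its dose-response curve; the ratio is PI/PV.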
In the case of `CSc1ccc(C(=O)c2[nH]c(=O)[nH]c2C)cc1` [ENOXIMONE], the Ratio turned out to be 0.58.

A further data set relates to Canis familiaris. In words: Hemodynamic activity in anesthetized dog as percent change from baseline (2271 mmHg/s) in left ventricular myocardial activity at 3.1 mg/kg administered intravenously. It counts as functional, Canis lupus familiaris, Heart left ventricle. To be noted: route intravenous. In a few lines:
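Anaesthetised dogs were given one compound each, in ascending half-log iv doses 10 min apart, typically four to six doses. Each dose was dissolved in 0.9% saline or dilute HCl (0.1 or 1.0 N), made up with saline, and given as 0.1 mL/kg over 1 min after a 30-min control period. The readout was LV dP/dt_max from a differentiator amplifier, reported as maximum % change from control average ± SEM.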
As to `Nc1cc(-c2ccncc2)c[nH]c1=O` [INAMRINONE], the Change was found to be 165%.

The subject of a further data set is Canis familiaris. In words: Hemodynamic activity in anesthetized dog as percent change from baseline (2271 mmHg/s) in left ventricular myocardial activity at 0.1 mg/kg administered intravenously. It counts as functional, Canis lupus familiaris, Heart left ventricle. The conditions noted are these: route intravenous.
Turning to `CSc1ccc(C(=O)c2[nH]c(=O)[nH]c2C)cc1` [ENOXIMONE], the Change was found to be 19%.

Molecule `O=C1CCC(c2ccc(-n3ccnc3)cc2)=NN1` [IMAZODAN] displayed a Change of 74%.

Molecule `Nc1cc(-c2ccncc2)c[nH]c1=O` [INAMRINONE] returned a Change of 9%.

`Cc1[nH]c(=O)c(C#N)cc1-c1ccncc1` [MILRINONE] displayed a Change of 113%.

The species named for another data set is Homo sapiens. The experiment in a line: In vitro inhibition of ADP stimulated platelet aggregation in human thrombocyte enriched plasma. It is filed as functional.
Details: not given
The procedure, abridged: as §3
With `CC(Cl)C(=O)Nc1ccc(C2=NNC(=O)CC2C)cc1` (centres undefined) [AMIPIZONE], the IC50 turned out to be 0.35 µM.

The molecule `CSc1ccc(C(=O)c2[nH]c(=O)[nH]c2C)cc1` [ENOXIMONE] gave an IC50 of 120 µM.

With `O=C1CCC(c2ccc(-n3ccnc3)cc2)=NN1` [IMAZODAN], half-maximal inhibition (IC50) required 20 µM.

`Nc1cc(-c2ccncc2)c[nH]c1=O` [INAMRINONE] yielded an IC50 of 250 µM.

`Cc1[nH]c(=O)c(C#N)cc1-c1ccncc1` [MILRINONE] had an IC50 of 10 µM.

The next data set deals with Canis familiaris. In words: Hemodynamic activity in anesthetized dog as percent change in left ventricular myocardial activity from baseline (2271 mmHg/s) at 0.03 mg/kg administered intravenously. It counts as functional, Canis lupus familiaris, Heart left ventricle. To be noted: route intravenous. In a few lines:
as §4
`CSc1ccc(C(=O)c2[nH]c(=O)[nH]c2C)cc1` [ENOXIMONE] had a Change of 7%.

`O=C1CCC(c2ccc(-n3ccnc3)cc2)=NN1` [IMAZODAN] returned a Change of 37%.

For `Cc1[nH]c(=O)c(C#N)cc1-c1ccncc1` [MILRINONE], the Change came out at 78%.
